High-throughput results as filed in PubChem BioAssay.
In the library only some 1.4% were active in any assay of this set; here they are far more common.
core dimer inh – blocks dimerization of HCV core protein; 300,000 compounds, 0.33% hits; TR-FRET GST/Flag-core106 dimerization, 1536-well; inhibition, % at 5 µM;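 active = inhibition above the mean of all tested compounds plus 3 SD, set per screening campaign, cut at about 45% in these data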
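Assay system – GST-tagged and Flag-tagged HCV core protein residues 1-106 · Quantity – core106 proteins, GST 13.5 nM and Flag 17 nM · Benchmarks – unlabelled core106 and no-GST-core106 wells · Read-out basis – percent inhibition of core106 dimerization signal · Detection – time-resolved FRET, ex 340 nm, em 617 and 671 nm · Schedule – 4 h at 22.5 °C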
ZTA DNA inh – counter-screen for EBNA-1 inhibitors: inhibitors of Epstein-Barr virus ZTA; ZTA-DNA binding, fluorescence polarization; inhibition, % at 11 µM; 320,000 compounds, 0.15% hits; AID 2234; in the data active = inhibition above about 33%
Target sequence (P03206 whole entry, looked up): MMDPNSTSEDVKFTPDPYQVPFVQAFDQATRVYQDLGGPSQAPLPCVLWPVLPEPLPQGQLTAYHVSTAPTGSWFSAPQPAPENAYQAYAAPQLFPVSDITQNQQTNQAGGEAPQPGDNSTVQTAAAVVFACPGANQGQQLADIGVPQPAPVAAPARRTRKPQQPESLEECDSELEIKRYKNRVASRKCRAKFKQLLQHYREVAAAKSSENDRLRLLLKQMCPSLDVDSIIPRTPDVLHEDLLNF
NS3 helicase inh – blocks Hepatitis C virus NS3 helicase unwinding. 290,000 compounds, 0.56% hits. NS3 helicase DNA unwinding, Cy5 molecular beacon fluorescence. inhibition, % at 10.9 µM;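 active = inhibition above the mean of all tested compounds plus 3 SD, set per campaign, cut at about 35% in these data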;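 also: 0% = DMSO wells and 100% = thioflavine S control wells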
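Control set: DMSO versus 110 µM thioflavine S; Material: NS3 helicase fragment of HCV; Measured by: Cy5 fluorescence at 0 and 60 min, beacon hairpin quenching; Read-out basis: percent inhibition from t60/t0 fluorescence ratio; Times: reaction time 60 min, 25 °C; Repeats: single replicate; Compound dosing: single dose, 10.9 µM nominal final, DMSO 0.8% final.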
SUMO HTRF inh – inhibitors of human SUMOylation (UBC9). P63279. HTRF SUMOylation assay, SAE1/SAE2 + UBC9, in vitro. inhibition, % at 35 µM. 290,000 compounds, 0.36% hits; in the data active = inhibition above about 50%, passing the limit was not always enough
Target sequence (P63279 whole entry, looked up): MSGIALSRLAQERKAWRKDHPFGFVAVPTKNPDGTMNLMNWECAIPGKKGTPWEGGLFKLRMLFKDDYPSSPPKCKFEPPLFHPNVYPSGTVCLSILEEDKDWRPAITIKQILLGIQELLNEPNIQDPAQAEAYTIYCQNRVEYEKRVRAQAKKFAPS
EBNA-1 inh – blocks EBNA-1 binding to DNA | EBNA-1 DNA binding, fluorescence polarization | inhibition, % at 14.8 µM | 300,000 compounds, 0.34% hits | AID 1950; in the data active = inhibition above about 28%
NS3 hel confirm – HCV NS3 helicase inhibition, confirmation assay; NS3 helicase DNA unwinding, Cy5 molecular beacon fluorescence; 1,600 compounds, 31% hits; inhibition, % at 10.9 µM; shares compounds with NS3 helicase inh;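 active = inhibition above the mean of all tested compounds plus 3 SD, cutoff set per campaign, cut at about 36% in these data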
DNA FID counter – displaces DNA intercalator in HCV helicase counter-screen; shares compounds with NS3 helicase inh; DNA fluorescent intercalator displacement, fluorescence; inhibition, % at 7.9 µM; 1,600 compounds, 4% hits; AID 1945; in the data active = inhibition above about 37%;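 also: 0% = vehicle and 100% = reference compound; higher means more displacement of ethidium bromide from the DNA hairpin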
DNA FID DR – counter-screen for HCV NS3 helicase inhibitors: DNA intercalator displacement dose response; shares compounds with NS3 helicase inh; fluorescent intercalator displacement from DNA, fluorescence; IC50, µM; 120 tested, under 10 active; AID 2172; call rule not given here
* marks the source's active call; other numbers are inactive results; / = no result given.

SMILES	core dimer inh	ZTA DNA inh	NS3 helicase inh	SUMO HTRF inh	EBNA-1 inh	NS3 hel confirm	DNA FID counter	others
CCOc1ccc(/C=C2\SC(=S)N(NS(=O)(=O)c3ccccc3)C2=O)cc1OC	1.4	11.2	41.5*	13.6	8.2	79.0*	5.1
Cc1csc(=O)n1CC(=O)OCC(=O)Nc1cc(Cl)ccc1[N+](=O)[O-]	-6.2	0.1	3.9	-4.0	3.1	/	/
CCn1c(=O)c(C(=O)CN2CCOCC2)c(N)n(Cc2ccccc2)c1=O	-10.9	1.7	-4.8	-12.6	-8.7	/	/
O=C(CCNC(=O)c1ccc(Cl)cc1)Nc1ccccc1N1CCCC1	1.9	-5.5	/	/	-0.9	/	/
COC(=O)c1ccc(CN2CCN(CC(C)C)C(CCO)C2)cc1 (stereo not drawn)	-3.2	-10.0	38.3*	9.0	6.6	-15.9	0.0
O=C(OCc1cc(=O)n2c(n1)sc1ccccc12)c1ccc(O)cc1O	42.1	-10.7	36.1*	24.4	15.3	30.0	1.0
COc1ccc(-c2cc(C(F)(F)F)n3nc(C(=O)Nc4c(C)n(C)n(-c5ccccc5)c4=O)c(Cl)c3n2)cc1	13.9	1.8	-18.6	18.5	-10.7	/	/
COC(=O)C1=CN(c2cccc(Cl)c2)C=C(C(=O)OC)C1c1cccc(OC)c1	/	/	-16.3	8.7	/	/	/
O=C(COc1ccc2ccccc2c1)N[C@@H](C(=O)O)c1ccc(O)cc1	-6.8	-6.0	43.1*	0.7	-8.9	-29.3	-3.5
COc1cc(NC(=O)c2cc(S(=O)(=O)N3CCCCC3)c[nH]2)cc(OC)c1	8.2	5.7	2.2	27.2	6.7	/	/
CC12CCCCC1NS(=O)(=O)OC2 (stereo not drawn)	13.3	-1.6	41.4*	-0.8	11.5	-16.5	9.5
NS(=O)(=O)c1ccc(NC(=O)NC2CC(=O)N(c3ccc4c(c3)OCCO4)C2)cc1 (stereo not drawn)	0.7	-1.4	/	/	0.1	/	/
Cc1occc1C(=O)N1CCCC(N2CCN(c3cccc(Cl)c3)CC2)C1 (stereo not drawn)	-7.7	4.0	-1.8	11.6	2.5	/	/
CCCCC1CCC(C(=O)N(CC(C)C)c2c(N)n(Cc3ccccc3)c(=O)[nH]c2=O)CC1 (stereo not drawn)	-4.9	-7.3	/	/	-3.5	/	/
O=C(NC1CCCC1)C(c1ccccn1)N(C(=O)c1csnn1)c1ccccc1Br (stereo not drawn)	-0.1	11.2	/	/	8.7	/	/
CC(=O)OCC1=C(C(=O)O)N2C(=O)C(NC(=O)c3ccc(COc4c(C)cccc4Cl)o3)C2SC1 (stereo not drawn)	14.2	-3.0	38.5*	13.7	5.7	46.3*	-15.8
COc1nc(-c2ccc(C)cc2)ccc1-c1noc(-c2ccco2)n1	5.6	11.0	40.3*	0.3	0.5	-3.1	-2.6
N#Cc1c(NC(=O)c2ccccc2Cl)n(Cc2ccccc2)c2nc3ccccc3nc12	20.2	13.5	41.1*	99.6*	9.1	37.5*	17.9
CS(=O)(=O)c1sc2nc(-c3cccs3)cc(-c3ccccc3)c2c1N	51.3*	13.1	46.1*	30.3	9.3	78.3*	10.4
O=C(COc1ccc(-c2ccccc2)cc1)N/N=C/c1cc(O)ccc1Br	8.7	-20.0	37.5*	-9.9	3.4	-2.1	-19.2
CN1CCN(CC(=O)Nc2sc3c(c2C(=O)Nc2ccccc2)CCCC3)CC1	-17.7	10.9	-21.2	0.7	4.8	/	/
CNC(=S)NNC(=O)c1sccc1OCc1ccc(C)cc1	-8.6	-2.8	2.4	-17.7	-4.8	/	/
O=C(/C=C/c1ccccc1Cl)c1ccccc(=O)c1O	6.9	10.3	44.1*	22.9	2.2	77.8*	32.6	DNA FID DR=>79.4
Cc1ccc(OCC(=O)Nc2nnc(S(=O)(=O)N3CCC(C)CC3)s2)cc1	35.6	-7.0	36.0*	19.0	1.2	-15.8	-5.8
C/C(=N\NC(=S)NCCc1ccccc1)c1ccc(O)cc1O	-17.0	-0.5	50.4*	-1.3	14.9	11.9	12.4
SMILES	core dimer inh	ZTA DNA inh	NS3 helicase inh	SUMO HTRF inh	EBNA-1 inh	NS3 hel confirm	DNA FID counter	others
CC1CCc2c(sc(NC(=O)CSc3nnc(-c4ccccc4)o3)c2C#N)C1 (stereo not drawn)	0.7	7.8	47.2*	-16.7	-4.2	0.7	5.7
CC1CCCN(C(=O)COC(=O)CNC(=O)c2ccc(Br)cc2)C1 (stereo not drawn)	3.4	16.4	/	/	0.3	/	/
O=C(O)C1CCN(S(=O)(=O)c2ccc(N3CCCC3C(=O)O)c([N+](=O)[O-])c2)CC1 (stereo not drawn)	-21.7	-9.5	4.1	13.8	-4.7	/	/
Cc1ccc(C)c(/C=C/C(=O)c2ccccc(=O)c2O)c1	4.9	3.4	38.5*	21.3	-1.1	77.1*	16.3	DNA FID DR=>79.4
Cc1cccc(NC(=O)Nc2cccc(C)n2)n1	-5.6	-7.3	39.2*	16.8	1.3	-8.4	0.7
CCOc1ccc(S(=O)(=O)NCCC(=O)NCC(c2ccco2)N2CCCCC2)cc1 (stereo not drawn)	/	-11.6	/	/	/	/	/
CC1CCC(NC(=O)CSc2nnnn2C)CC1 (stereo not drawn)	/	6.7	/	/	/	/	/
COc1cc(CNC(=O)c2cc3ccccc3oc2=O)cc(OC)c1OC	1.0	-0.9	/	/	-4.5	/	/
CCc1ccc(C(C)NC(=O)c2ccc(F)cc2)cc1 (stereo not drawn)	-1.2	-10.2	-3.4	13.9	-7.6	/	/
O=C(Nc1cc(Cl)ccc1F)C1=COCCO1	-7.0	-9.3	/	/	-1.7	/	/
COCCn1c(=S)[nH]c2sc3c(c2c1=O)CCCC3	-9.4	8.8	52.4*	-3.3	-8.3	-9.4	-5.7
COc1ccccc1CCNC(=O)C(=O)NCC1OCCN1S(=O)(=O)c1ccc(C)cc1 (stereo not drawn)	7.2	9.5	1.4	7.0	0.0	/	/
COc1ccc(OCC(O)CNC(=O)c2sccc2Cl)cc1 (stereo not drawn)	-2.8	-7.2	44.5*	-4.6	5.8	-8.1	-0.1
O=C(NC(=S)Nc1ccc(Cl)c(C(=O)O)c1)c1ccco1	10.0	12.7	-1.8	9.2	10.8	/	/
CN1C(=O)C(Cl)(Cl)C(=O)c2ccccc21	/	/	53.4*	-1.4	/	-15.2	2.8
COc1cc([N+](=O)[O-])cc(/C=N/NC(=O)C(C)Nc2cccc3ccccc23)c1O (stereo not drawn)	-11.8	1.2	36.6*	81.7	4.0	38.8*	15.6
NC(=S)N/N=C\c1c2ccccc2cc2ccccc12	-16.1	12.9	-13.2	-2.0	3.6	/	/
O=C(N/N=C/c1ccccc1)c1ccc(NC(=O)c2ccc(F)cc2)cc1	-1.1	-21.3	38.4*	21.8	-4.7	-8.9	0.8
